No end group written: not given here.
Legend:
[1] = Body weight of xenograft mice during treatment; assay type: in vivo; conditions: 9 doses 5 mg kg−1, Fig. 6c
How it was run: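 MDA-MB-231 cells (3 × 10^6) injected subcutaneously into 7–8-week-old athymic nude (FOXN1NU) mice. Dosing started 28 days after inoculation and ran for 3 weeks: either 6 doses of peptide at 50 μM (0.875 mg kg−1; 17.5 microgram/mouse) or 9 doses of doxorubicin (5 mg kg−1). Body weight and tumour size were tracked throughout.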

[2] = test system: MDA-MB-231 cells; assay: Uptake of fluorescein labelled peptide, confocal microscopy; assay type: cell-based, human; conditions: 10 μM, confocal fluorescence, inside cells at 3 and 6 hours; Fig. 1d, e
[3] = test system: MCF-10A cells; assay: Uptake of fluorescein labelled peptide, confocal microscopy; assay type: cell-based, human; conditions: 10 μM, confocal fluorescence; Fig. 1d, e
How it was run: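 MCF-10A cells were grown in 1:1 DMEM/Ham's F12 with 5% horse serum, EGF, insulin, hydrocortisone, cholera toxin and pen/strep. They were plated a day ahead at 2 × 10^5 in glass-bottom chamber dishes and exposed to fluorescein-labelled peptide (10 μM) for up to 24 h. Nuclei were stained with Hoechst 33342 and mitochondria with Rhodamine 800, then imaged by confocal microscopy over time. Data: 25 cells per field per time point, n = 5 independent experiments, mean ± SD.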

[4] = test system: rat cardio myoblast H9C2 cells; assay: Penetration and cytotoxicity in non-malignant immortalized cells; assay type: cell-based; conditions: semi-confocal microscopy, 3h incubation; Fig. S2
[5] = test system: human embryonic kidney 293 HEK cells; assay: as above; assay type: cell-based; conditions: semi-confocal microscopy, 3h incubation; Fig. S2

| Molecule | body weight during treatment [1] | penetration of fluorescein-labelled peptide into MDA-MB-231 cells [2] | penetration of fluorescein-labelled peptide into MCF-10A cells [3] | entry of fluorescein-labelled peptide into H9C2 cells [4] | entry of fluorescein-labelled peptide into 293 HEK cells [5] |
| --- | --- | --- | --- | --- | --- |
| COc1cccc2c1C(=O)c1c(O)c3c(c(O)c1C2=O)C[C@@](O)(C(=O)CO)C[C@@H]3O[C@H]1C[C@H](N)[C@H](O)[C@H](C)O1 [doxorubicin] | severe decrease in body weight | – | – | – | – |
| Fl-NAF-1^44-67: NAF-1^44-67 labelled with fluorescein ({5(6)‑carboxyfluorescein}-FLGVLALLGYLAVRPFLPKKKQQK; UniProt Q8N5K1 44-67, looked up, fragment) | – | preferentially penetrated MDA-MB-231 cancer cells | did not permeate normal cells | no entry | no entry |

Source: paper PMC9200128 (Chemical Science, 2022)
